Results pooled from the literature.
Compare with care: the assays were run in different laboratories.
Target: SRSF protein kinase 2 (SRPK2, Homo sapiens, UniProt P78362)

CC/C(=N\NC(=O)NCc1cccc(O)c1)c1ccc(O)c(C)c1O — inhibition (enzyme activity, inhibitor; 0.1 µM): -2.2%
C#Cc1cccc(Nc2ncnc3cc(OCCOC)c(OCCOC)cc23)c1 — remaining signal (cell-free assay; 0.5 µM): 101%
Cc1ccc(C(=O)Nc2ccc(CN3CCN(C)CC3)c(C(F)(F)F)c2)cc1C#Cc1cnc2cccnn12 — remaining activity (enzyme activity, inhibitor; 23.5 nM): 94%
CNC(=O)Nc1ccc2c(c1)[C@@]1(CC2)OC(=O)N(CC(=O)N(Cc2ccc(F)cc2)[C@@H](C)C(F)(F)F)C1=O — remaining binding (cell-free assay, competition with immobilised ligand; 1 µM): 100%
CC(C)(C)c1nc2c(s1)c1nc(N)ncc1c1ccc(NS(=O)(=O)c3c(F)cccc3F)c(F)c12 — remaining activity (enzyme activity, inhibitor, radiometric; 1 µM): 108%
CCN(CC)CCNC(=O)c1c(C)[nH]c(/C=C2\C(=O)Nc3ccc(F)cc32)c1C — inhibition (enzyme activity, inhibitor; 10 µM): 37%
Cn1c2c(c3ccc(Cl)c(Cl)c31)C(C#N)C(C)(C)NC2=O (centres unmarked) — ΔTm (thermal stability, DSF; 10 µM): 0.6 °C
CC(C1CC1)n1cnc2c(NCc3cccc(C(F)(F)F)c3)nc(NCCN(C)C)nc21 (centres unmarked) — inhibition (enzyme activity, inhibitor; 5 µM): > 50%
Cc1ccc(Nc2nccc(N(C)c3ccc4c(C)n(C)nc4c3)n2)cc1S(N)(=O)=O — inhibition (enzyme activity, inhibitor; 10 µM): 4%
CCCS(=O)(=O)Nc1ccc(F)c(C(=O)c2c[nH]c3ncc(-c4ccc(Cl)cc4)cc23)c1F — inhibition (enzyme activity, inhibitor; 1 µM): < 10%
Cc1sc(C(=O)NC2COC2)cc1-n1cc(NC(=O)Nc2c(F)cccc2Cl)cn1 — remaining activity (enzyme activity, inhibitor; 10 µM): 114%
CC1(C)NC(=O)c2[nH]c3c(Cl)c(Cl)ccc3c2C1C#N (centres unmarked) — ΔTm (thermal stability, DSF; 10 µM): 0.4 °C
CN1CC(Oc2cnc(C#N)cc2-c2ccn3nc(NC(=O)C4CC4)cc3c2)C1 — inhibition (enzyme activity, inhibitor; 1 µM): 6%
Cn1c2c(Cl)c(Cl)ccc2c2cc[nH]c(=O)c21 — ΔTm (thermal stability, DSF; 10 µM): -0.2 °C
CNCc1ccccc1-c1csc([C@@H](C)Nc2nc(C)nc3cc(OC)c(OC)cc23)c1 — remaining binding (cell-free assay, competition with immobilised ligand; 1 µM): 61%
Cn1c2c(c3ccccc31)C(C#N)C(C)(C)NC2=O (centres unmarked) — ΔTm (thermal stability, DSF; 10 µM): 0 °C
O=C1Nc2ccc(Cl)cc2C1=Cc1cc(Cl)c(O)c(Cl)c1 — remaining signal (cell-free assay; 0.5 µM): 95.2%
COc1cc2ncnc(Nc3ccc(Oc4ccccc4)c(C)c3C)c2cc1OC — inhibition (enzyme activity, inhibitor; 1 µM): -3%
N#CC1c2c([nH]c3c(Cl)c(Cl)ccc23)C(=O)NC12CCCCC2 (racemic) — ΔTm (thermal stability, DSF; 10 µM): 0.7 °C
COc1cc(-c2cc(-c3ccc(N4CCNCC4)cc3)cnc2C)cc(OC)c1OC — inhibition (enzyme activity, inhibitor; 1 µM): 2%
CCC(=N\O)/C(C)=C/c1ccc(F)cc1 — remaining binding (cell-free assay, competition with immobilised ligand; 1 µM): 75%
CCC1(CC)NC(=O)c2c(c3ccc(Cl)c(Cl)c3n2C)C1C#N (centres unmarked) — ΔTm (thermal stability, DSF; 10 µM): 0.1 °C
COc1cccc(CNC(=O)c2nc3scc(COCc4ccc(C(=O)O)cc4)c3c(=O)[nH]2)c1 — remaining binding (cell-free assay, competition with immobilised ligand; 1 µM): 100%
CCN(CC)c1ccc(C2=NNC(=O)CC2C)cc1[N+](=O)[O-] (centres unmarked) — remaining activity (enzyme activity, inhibitor; 10 µM): 100%
C[C@@H]1CN(c2cc(-c3n[nH]c4ccc(OC5(C)CC5)cc34)ncn2)C[C@H](C)O1 — remaining binding (cell-free assay, competition with immobilised ligand; 0.1 µM): 79%
Cn1c2c(Cl)c(Cl)ccc2c2cc(N)[nH]c(=O)c21 — ΔTm (thermal stability, DSF; 10 µM): 0.1 °C
C[C@@H](c1cccc(C#N)c1)n1cc(Cl)cc(C(N)=O)c1=N — remaining binding (cell-free assay, competition with immobilised ligand; 1 µM): 100%
COc1cc(Cl)c(C(=O)N[C@@H](CN[C@H]2CC[C@@H](N)CC2)Cc2ccc(C#N)cc2)cc1-c1ccc(CN[C@H](C)c2ccc(C)cc2)o1 — remaining activity (enzyme activity, inhibitor; 1 µM): 98%
O=C(NS(=O)(=O)c1ccc(NCC2CCOCC2)c([N+](=O)[O-])c1)c1ccc(N2CCN(Cc3ccc(C(F)(F)F)cc3-c3ccc(Cl)cc3)CC2)cc1Oc1cnc2[nH]ccc2c1 — remaining binding (cell-free assay, competition with immobilised ligand; 1 µM): 100%
CNC(=O)c1cc(Oc2ccc(NC(=O)Nc3ccc(Cl)c(C(F)(F)F)c3)cc2)ccn1 — inhibition (enzyme activity, inhibitor; 10 µM): 12%
CO[C@@H](C)c1c(Nc2ccc([C@H](N(C)C(=O)C3CCS(=O)(=O)CC3)C(F)(F)F)cc2)cnc2cc(Cl)nn12 — remaining binding (cell-free assay, competition with immobilised ligand; 1 µM): 100%
O=C(Nc1cnn(-c2csc(C(=O)NC3COC3)c2)c1)Nc1ccccc1Cl — remaining activity (enzyme activity, inhibitor; 5 µM): 95.6%
